Several values for one entry are separate records, joined by “and”; a condition that tells them apart may be missing. Identical values can stand only once.
Assays:
Leishmania amazonensis = assay: Tested for growth inhibitory activity against Leishmania amazonensis promastigotes; format: functional, organism-based
Outline: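 L. amazonensis promastigotes (MHOM/BR/77/LTB0016), grown at 25 °C in LIT medium with 10% heat-inactivated FCS, harvested late log phase, adjusted to 4×10^6/mL. Drugs in DMSO (≤1.6% v/v) at 160 to 5 μg/mL; 24 h incubation; parasites counted in Neubauer chamber; inhibition versus DMSO and untreated controls; IC50 by linear regression of inhibition against log concentration.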

[1] = Partition coefficient (logP); format: physicochemical; settings: octanol/water
Outline: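 Shake-flask octanol/aqueous buffer pH 7.4 partition; compound stock 4 × 10^-3 M in 1,4-dioxane; phases shaken 1 h at 25.0 ± 0.1 °C, centrifuged 15 min; both layers read by UV at λmax 320–354 nm; three replicates. P taken as quotient of buffer and octanol concentrations. Some values instead calculated from unsubstituted parent log P plus hydrophobic fragmental constants (log PX = log PH + πX).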

[2] = pKa was determined; format: physicochemical

| logP [1] | pKa [2] | SMILES | IC50 (Leishmania amazonensis) |
| --- | --- | --- | --- |
| – | – | CCN(CC)Cc1cc(Nc2ccnc3cc(Cl)ccc23)ccc1O.Cl | 0.34 µg/mL and 950 nM |
| 0.68 | 8.38 | CCOC(=O)c1cnc2c(c(C)nn2C)c1Nc1cccc([N+](=O)[O-])c1 | 6.11 µg/mL and 17.2 µM |
| 0.96 | 8.23 | CCOC(=O)c1cnc2c(c(C)nn2C)c1Nc1ccccc1 | 30.7 µg/mL and 98.9 µM |
| 1.32 | 7.98 | CCOC(=O)c1cnc2c(c(C)nn2C)c1Nc1ccc(Cl)cc1 | 1.34 µg/mL and 3.89 µM |
| 0.7 | 8.14 | CCOC(=O)c1cnc2c(c(C)nn2C)c1Nc1ccc(F)cc1 | 12.8 µg/mL and 39 µM |
| 0.68 | 8.8 | CCOC(=O)c1cnc2c(c(C)nn2C)c1Nc1ccc([N+](=O)[O-])cc1 | 114 µg/mL and 321 µM |
| 1.82 | 8.39 | CCOC(=O)c1cnc2c(c(C)nn2C)c1Nc1ccc(Br)cc1 | 4.57 µg/mL and 11.7 µM |
| 0.94 | 8.07 | CCOC(=O)c1cnc2c(c(C)nn2C)c1Nc1ccc(OC)cc1 | 10.9 µg/mL and 32 µM |
| 3.09 | – | CCOC(=O)c1cnc2c(c(-c3ccccc3)nn2-c2ccccc2)c1Nc1ccc(O)cc1 | 0.34 µg/mL and 750 nM |
| 1.67 | 9.05 | CCOC(=O)c1cnc2c(c(C)nn2C)c1Nc1cccc(Cl)c1 | 4.79 µg/mL and 13.9 µM |
| 2.05 | – | CCOC(=O)c1cnc2c(c(C)nn2-c2ccccc2)c1Nc1ccc(O)c(CN(CC)CC)c1 | 0.18 µg/mL and 390 nM |
| 1.14 | 9.98 | CCOC(=O)c1cnc2c(c(C)nn2C)c1Nc1ccc(O)cc1 | 1.37 µg/mL and 4.2 µM |
| 0.94 | 7.64 | CCOC(=O)c1cnc2c(c(C)nn2C)c1Nc1cccc(OC)c1 | 7.45 µg/mL and 21.9 µM |
| 3.45 | – | CCOC(=O)c1cnc2c(c(-c3ccccc3)nn2-c2ccccc2)c1Nc1ccc(O)c(CN(CC)CC)c1 | 0.06 µg/mL and 120 nM |
| 2.27 | 7.06 | CCOC(=O)c1cnc2c(c(C)nn2C)c1Nc1cccc(C)c1 | 4.82 µg/mL and 14.9 µM |
| 1.69 | – | CCOC(=O)c1cnc2c(c(C)nn2-c2ccccc2)c1Nc1ccc(O)cc1 | 0.21 µg/mL and 550 nM |
| 1.52 | 8.61 | CCOC(=O)c1cnc2c(c(C)nn2C)c1Nc1ccc(C)cc1 | 10.6 µg/mL and 32.6 µM |
| – | – | N=C(N)c1ccc(OCCCCCOc2ccc(C(=N)N)cc2)cc1.O=S(=O)(O)CCO | 0.27 µg/mL and 460 nM |
